# Measured values: ChEMBL document CHEMBL5058577, “EUbOPEN Chemogenomics Library 2 (Multiplex)” (2022)
# System: Fibroblast
# Assay: Multiplex assay against human fibroblast
# Format: toxicity, cell-based
# In short: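 With compound added, live cells were imaged on a CQ1 microscope at 37°C and 5% CO2; staining with Hoechst33342, BioTracker Green Microtubule Cytoskeleton Dye, MitoTracker Red and Annexin V Alexa Fluor 680 had been done at seeding. The CellPathfinder machine-learning gating scheme split cells into Hoechst high-intensity objects or normal cells, normal cells into healthy, pyknosed or fragmented nuclei, and pyknosed cells into mitotic or apoptotic. The tubulin, mitochondrial-mass and membrane-permeability phenotypes are per cents of healthy-nucleus cells.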
# [1] = 12 h, 1 µM, compound concentration 1 uM, replicate 1
# [2] = 12 h, 1 µM, compound concentration 1 uM, replicate 2
# [3] = 12 h, 10 µM, compound concentration 10 uM, replicate 1
# [4] = 12 h, 10 µM, compound concentration 10 uM, replicate 2
# [5] = 24 h, 1 µM, compound concentration 1 uM, replicate 1
# [6] = 24 h, 1 µM, compound concentration 1 uM, replicate 2
# [7] = 24 h, 10 µM, compound concentration 10 uM, replicate 1
# [8] = 24 h, 10 µM, compound concentration 10 uM, replicate 2
# [9] = 48 h, 1 µM, compound concentration 1 uM, replicate 1
# [10] = 48 h, 1 µM, compound concentration 1 uM, replicate 2
# [11] = 48 h, 10 µM, compound concentration 10 uM, replicate 1
# [12] = 48 h, 10 µM, compound concentration 10 uM, replicate 2
smiles,measurement,setting,value
CCCCCC(O)/C=C/[C@H]1C(=O)CC(O)C1C/C=C\CCCC(=O)O (some centres undefined),Population Apoptotic (%),[1],52%
same,Population Fragmented Nuclei (%),[1],24%
same,Population Healthy Nuclei (%),[1],65%
same,Population Hoechst High Intensity Objects (%),[1],1%
same,Population Membrane Permeable-Phenotype (%),[1],0%
same,Population Mitochondria Different-Phenotype (%),[1],4%
same,Population Mitotic Cells (%),[1],47%
same,Population Normal (%),[1],98%
same,Population Pyknosed Nuclei (%),[1],10%
same,Population Tubulin-Different-Phenotype (%),[1],19%
same,Total Cell Count,[1],172
same,Population Apoptotic (%),[2],50%
same,Population Fragmented Nuclei (%),[2],40%
same,Population Healthy Nuclei (%),[2],41%
same,Population Hoechst High Intensity Objects (%),[2],2%
same,Population Membrane Permeable-Phenotype (%),[2],7%
same,Population Mitochondria Different-Phenotype (%),[2],20%
same,Population Mitotic Cells (%),[2],50%
same,Population Normal (%),[2],97%
same,Population Pyknosed Nuclei (%),[2],18%
same,Population Tubulin-Different-Phenotype (%),[2],52%
same,Total Cell Count,[2],169
same,Population Apoptotic (%),[3],42%
same,Population Fragmented Nuclei (%),[3],16%
same,Population Healthy Nuclei (%),[3],69%
same,Population Hoechst High Intensity Objects (%),[3],0%
same,Population Membrane Permeable-Phenotype (%),[3],0%
same,Population Mitochondria Different-Phenotype (%),[3],1%
same,Population Mitotic Cells (%),[3],57%
same,Population Normal (%),[3],99%
same,Population Pyknosed Nuclei (%),[3],13%
same,Population Tubulin-Different-Phenotype (%),[3],16%
same,Total Cell Count,[3],139
same,Population Apoptotic (%),[4],34%
same,Population Fragmented Nuclei (%),[4],20%
same,Population Healthy Nuclei (%),[4],56%
same,Population Hoechst High Intensity Objects (%),[4],2%
same,Population Membrane Permeable-Phenotype (%),[4],3%
same,Population Mitochondria Different-Phenotype (%),[4],7%
same,Population Mitotic Cells (%),[4],65%
same,Population Normal (%),[4],97%
same,Population Pyknosed Nuclei (%),[4],23%
same,Population Tubulin-Different-Phenotype (%),[4],41%
same,Total Cell Count,[4],101
same,Population Apoptotic (%),[5],35%
same,Population Fragmented Nuclei (%),[5],20%
same,Population Healthy Nuclei (%),[5],70%
same,Population Hoechst High Intensity Objects (%),[5],0%
same,Population Membrane Permeable-Phenotype (%),[5],0%
same,Population Mitochondria Different-Phenotype (%),[5],2%
same,Population Mitotic Cells (%),[5],64%
same,Population Normal (%),[5],99%
same,Population Pyknosed Nuclei (%),[5],8%
same,Population Tubulin-Different-Phenotype (%),[5],21%
same,Total Cell Count,[5],169
same,Population Apoptotic (%),[6],50%
same,Population Fragmented Nuclei (%),[6],41%
same,Population Healthy Nuclei (%),[6],50%
same,Population Hoechst High Intensity Objects (%),[6],1%
same,Population Membrane Permeable-Phenotype (%),[6],4%
same,Population Mitochondria Different-Phenotype (%),[6],10%
same,Population Mitotic Cells (%),[6],50%
same,Population Normal (%),[6],98%
same,Population Tubulin-Different-Phenotype (%),[6],47%
same,Total Cell Count,[6],184
same,Population Apoptotic (%),[7],61%
same,Population Fragmented Nuclei (%),[7],17%
same,Population Healthy Nuclei (%),[7],72%
same,Population Hoechst High Intensity Objects (%),[7],2%
same,Population Membrane Permeable-Phenotype (%),[7],1%
same,Population Mitochondria Different-Phenotype (%),[7],3%
same,Population Mitotic Cells (%),[7],38%
same,Population Normal (%),[7],97%
same,Population Pyknosed Nuclei (%),[7],9%
same,Population Tubulin-Different-Phenotype (%),[7],21%
same,Total Cell Count,[7],138
same,Population Apoptotic (%),[8],33%
same,Population Fragmented Nuclei (%),[8],18%
same,Population Healthy Nuclei (%),[8],59%
same,Population Hoechst High Intensity Objects (%),[8],4%
same,Population Membrane Permeable-Phenotype (%),[8],3%
same,Population Mitochondria Different-Phenotype (%),[8],1%
same,Population Mitotic Cells (%),[8],66%
same,Population Normal (%),[8],95%
same,Population Pyknosed Nuclei (%),[8],21%
same,Population Tubulin-Different-Phenotype (%),[8],29%
same,Total Cell Count,[8],101
same,Population Apoptotic (%),[9],50%
same,Population Fragmented Nuclei (%),[9],27%
same,Population Healthy Nuclei (%),[9],66%
same,Population Hoechst High Intensity Objects (%),[9],3%
same,Population Membrane Permeable-Phenotype (%),[9],0%
same,Population Mitochondria Different-Phenotype (%),[9],2%
same,Population Mitotic Cells (%),[9],50%
same,Population Normal (%),[9],96%
same,Population Pyknosed Nuclei (%),[9],5%
same,Population Tubulin-Different-Phenotype (%),[9],19%
same,Total Cell Count,[9],175
same,Population Apoptotic (%),[10],30%
same,Population Fragmented Nuclei (%),[10],47%
same,Population Healthy Nuclei (%),[10],46%
same,Population Hoechst High Intensity Objects (%),[10],2%
same,Population Membrane Permeable-Phenotype (%),[10],3%
same,Population Mitochondria Different-Phenotype (%),[10],7%
same,Population Mitotic Cells (%),[10],70%
same,Population Normal (%),[10],97%
same,Population Tubulin-Different-Phenotype (%),[10],42%
same,Total Cell Count,[10],186
same,Population Apoptotic (%),[11],63%
same,Population Fragmented Nuclei (%),[11],17%
same,Population Healthy Nuclei (%),[11],74%
same,Population Hoechst High Intensity Objects (%),[11],4%
same,Population Membrane Permeable-Phenotype (%),[11],0%
same,Population Mitochondria Different-Phenotype (%),[11],0%
same,Population Mitotic Cells (%),[11],36%
same,Population Normal (%),[11],95%
same,Population Pyknosed Nuclei (%),[11],8%
same,Population Tubulin-Different-Phenotype (%),[11],14%
same,Total Cell Count,[11],141
same,Population Apoptotic (%),[12],33%
same,Population Fragmented Nuclei (%),[12],30%
same,Population Healthy Nuclei (%),[12],61%
same,Population Hoechst High Intensity Objects (%),[12],0%
same,Population Membrane Permeable-Phenotype (%),[12],6%
same,Population Mitochondria Different-Phenotype (%),[12],3%
same,Population Mitotic Cells (%),[12],66%
same,Population Normal (%),[12],99%
same,Population Tubulin-Different-Phenotype (%),[12],47%
same,Total Cell Count,[12],104
